Measured values reported in ChEMBL document CHEMBL4265962, “Pyrrolidine nucleoside bisphosphonates as antituberculosis agents targeting hypoxanthine-guanine phosphoribosyltransferase” (Eur J Med Chem, 2018).
≈ marks a conversion by molar mass, not a printed value.

Experiments:
[1] = molecular target: T1, Hypoxanthine-guanine phosphoribosyltransferase (Mycobacterium tuberculosis (strain ATCC 25618 / H37Rv), UniProt P9WHQ9); assay: Inhibition of Mycobacterium tuberculosis recombinant N-terminal 6His-tagged HGPRT expressed in Escherichia coli BL21 (DE3) using fixed concentration of guanine and variable concentrations of PRib-PP as substrate by spectrophotometric analysis
T1 sequence (P9WHQ9 whole entry): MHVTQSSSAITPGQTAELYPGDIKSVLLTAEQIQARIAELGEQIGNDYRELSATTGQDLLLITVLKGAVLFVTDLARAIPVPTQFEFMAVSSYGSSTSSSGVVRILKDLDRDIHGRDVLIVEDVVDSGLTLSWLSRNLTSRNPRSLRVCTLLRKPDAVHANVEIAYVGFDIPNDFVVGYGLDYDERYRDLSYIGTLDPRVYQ
Method in brief: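 Recombinant MtHGPRT, stored in 0.1 M Tris-HCl, 12 mM MgCl2, pH 7.4 with 200 μM PRib-PP at -80 °C. Continuous spectrophotometric assay following guanine to GMP at 257.5 nm in 0.01 M phosphate, 12 mM MgCl2, pH 7.4.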

[2] = molecular target: T2, Hypoxanthine-guanine phosphoribosyltransferase (Homo sapiens, UniProt P00492); assay: Inhibition of human HGPRT using fixed concentration of guanine and variable concentrations of PRib-PP as substrate by spectrophotometric analysis
T2 sequence (P00492 whole entry): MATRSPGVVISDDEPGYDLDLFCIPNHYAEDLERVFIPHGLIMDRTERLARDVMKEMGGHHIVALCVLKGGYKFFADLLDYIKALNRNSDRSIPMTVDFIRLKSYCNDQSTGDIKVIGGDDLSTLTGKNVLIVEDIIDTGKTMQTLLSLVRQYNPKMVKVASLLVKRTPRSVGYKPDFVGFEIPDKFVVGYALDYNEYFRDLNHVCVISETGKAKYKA

[3] = Ratio of Ki for Mycobacterium tuberculosis recombinant N-terminal 6His-tagged HGPRT expressed in Escherichia coli BL21 (DE3) to Ki for human HGPRT
[4] = molecular target: T1, Hypoxanthine-guanine phosphoribosyltransferase; assay: Inhibition of Mycobacterium tuberculosis recombinant N-terminal 6His-tagged HGPRT expressed in Escherichia coli BL21 (DE3) using fixed concentration of guanine and variable concentrations of PRib-PP as substrate in presence of pyrophosphate by spectrophotometric analysis
Method in brief: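 Continuous assay of recombinant MtHGPRT at 257.5 nm (guanine to GMP) in 0.01 M phosphate, 12 mM MgCl2, pH 7.4, with 400 μM pyrophosphate added.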

[5] = tested on: Mycobacterium tuberculosis; assay: Antitubercular activity against replicating stage of Mycobacterium tuberculosis H37Rv after 5 days by resazurin dye-based assay; type: functional; settings: 120 h
[6] = tested on: Mycobacterium tuberculosis; assay: Antitubercular activity against Mycobacterium tuberculosis H37Rv after 5 days under hypoxic condition by resazurin dye-based assay; type: functional; settings: 120 h
[7] = tested on: Mycobacterium tuberculosis; assay: Antitubercular activity against Mycobacterium tuberculosis H37Rv infected in human THP-1 cells after 4 days by fluorescence based assay; type: functional; settings: 96 h
Method in brief: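 THP-1 cells differentiated with 50 ng/ml PMA for 72 h (5×10^5 cells/mL), infected with mCherry-expressing H37Rv at MOI 1:1 for 2 h, washed twice to remove extracellular bacilli.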

[8] = Cytotoxicity against human A549 cells after 4 days by Coulter counting analysis; type: cell-based
Method in brief: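 A549 cells seeded at 7500/well; serially diluted compounds added the next day. After 4 days at 37 °C, cells were trypsinized and counted. CC50 is the concentration that gives 50% inhibition of proliferation relative to no-compound control. It was obtained by extrapolation assuming a semi-log dose-response.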

[9] = molecular target: T2, Hypoxanthine-guanine phosphoribosyltransferase; assay: Inhibition of recombinant human HGPRT using fixed concentration of guanine and variable concentrations of PRib-PP as substrate by Hanes plot analysis
[10] = tested on: Mycobacterium tuberculosis; assay: Ratio of MIC90 for Mycobacterium tuberculosis H37Rv under hypoxic condition to MIC90 for replicating stage of Mycobacterium tuberculosis H37Rv; type: functional
Method in brief: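 Inhibitors were serially diluted, incubated 5 days at 37 °C, then read by fluorescence (ex 530/em 590) for MIC90. The hypoxic arm used a 0.1% O₂ chamber, was read 48 h after resazurin addition, and ran isoniazid controls in parallel.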

Nc1nc2c(ncn2[C@@H]2CNC[C@@H]2OCP(=O)(O)O)c(=O)[nH]1
Ki [1]: 8000 nM | Ki [2]: 29000 nM | Ratio Ki [3]: 0.3 | Ki [4]: 740 nM

O=C(CCP(=O)(O)O)N1C[C@@H](n2cnc3c(O)ncnc32)[C@H](OC[C@H](O)P(=O)(O)O)C1
Ki [1]: 200 nM

Nc1nc2c(ncn2[C@@H]2CN(C(=O)CCP(=O)(O)O)C[C@@H]2OCCP(=O)(O)O)c(=O)[nH]1
Ki [1]: 40 nM | Ki [2]: 30 nM | Ratio Ki [3]: 1.3

O=C(CCP(=O)(O)O)N1C[C@H](OCCP(=O)(O)O)[C@H](n2cnc3c(O)ncnc32)C1
Ki [1]: 420 nM | Ki [2]: 600 nM | Ratio Ki [3]: 0.7

Nc1nc2c(ncn2[C@@H]2CN(C(=O)CCP(=O)(O)O)C[C@H]2OC[C@@H](O)P(=O)(O)O)c(=O)[nH]1
Ki [1]: 60 nM | Ratio Ki [3]: 20 | MIC90 [5]: 14 µM (≈ 6.95 µg/mL) | MIC90 [6]: 29 µM (≈ 14.4 µg/mL) | MIC90 [7]: 85 µM (≈ 42.2 µg/mL) | CC50 at 96 h [8]: 132000 nM | Ki [9]: 3 nM | Ratio [10]: 2

O=P(O)(O)CO[C@H]1CNC[C@H]1n1cnc2c(O)ncnc21
Ki [1]: 88000 nM | Ki [2]: 327000 nM | Ratio Ki [3]: 0.3 | Ki [4]: 3000 nM

Nc1nc2c(ncn2[C@@H]2CN(C(=O)CCP(=O)(O)O)C[C@H]2OC[C@H](O)P(=O)(O)O)c(=O)[nH]1
Ki [1]: 130 nM | Ratio Ki [3]: 16 | Ki [9]: 8 nM

O=C(CCP(=O)(O)O)N1C[C@@H](n2cnc3c(O)ncnc32)[C@H](OC[C@@H](O)P(=O)(O)O)C1
Ki [1]: 60 nM
